In ChEMBL document CHEMBL3808334, “Synthesis and in vitro evaluation of novel triazine analogues as anticancer agents and their interaction studies with bovine serum albumin” (Eur J Med Chem, 2016):

Tests used:
Assay type in all cases: functional
[1] = Growth inhibition of human PC3 cells assessed as cell growth at 10^-5 M incubated for 48 hrs by sulforhodamine B assay; conditions: PC-3, 48 h, read-out: Activity
NCI-H522 = assay: Growth inhibition of human NCI-H522 cells assessed as cell growth at 10^-4 M incubated for 48 hrs by sulforhodamine B assay; conditions: NCI-H522, 48 h, read-out: Activity
[2] = Growth inhibition of human HL-60(TB) cells assessed as cell growth at 10^-4 M incubated for 48 hrs by sulforhodamine B assay; conditions: HL-60, 48 h, read-out: Activity
In short: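 Cells plated at 5,000–40,000/well according to doubling time and preincubated 24 h at 37 °C, 5% CO₂, with time-zero plates TCA-fixed. Drugs were kept as DMSO concentrates at 400× the top concentration and diluted in medium with 50 µg/ml gentamicin. Five 10-fold or ½-log dilutions were run for 48 h, followed by SRB staining and A515. Percent growth = (Ti−Tz)/(C−Tz)×100, or (Ti−Tz)/Tz×100 when Ti<Tz.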

[3] = Growth inhibition of human SF539 cells assessed as cell growth at 10^-4 M incubated for 48 hrs by sulforhodamine B assay; conditions: SF-539, 48 h, read-out: Activity
T47D [4] = assay: Growth inhibition of human T47D cells assessed as cell growth at 10^-7 M incubated for 48 hrs by sulforhodamine B assay; conditions: read-out: Activity
A498 [5] = assay: Growth inhibition of human A498 cells assessed as cell growth at 10 uM incubated for 48 hrs by sulforhodamine B assay; conditions: A498, 48 h, read-out: Activity
In short: (§1)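 One-dose screen at 10 µM final. Cells are plated at 5,000–40,000 per well according to doubling time and preincubated 24 h at 37 °C, 5% CO₂. Compound (DMSO stock diluted in medium with 50 µg/ml gentamicin) is then added for 48 h. Growth percent is read by sulforhodamine B staining, absorbance at 515 nm.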

[6] = Growth inhibition of human HCT15 cells assessed as cell growth at 10^-7 M incubated for 48 hrs by sulforhodamine B assay; conditions: HCT-15, 48 h, read-out: Activity
In short: (§2)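 Cells seeded at 5,000–40,000/well according to doubling time and preincubated 24 h at 37 °C, 5% CO2. Time-zero plates were TCA-fixed. DMSO concentrate was diluted in medium with 50 µg/ml gentamicin to give five concentrations (10-fold or ½ log steps), then exposed 48 h. Cells were TCA-fixed, stained with 0.4% SRB and read at 515 nm. Percent growth was taken against time-zero and control; GI50, TGI and LC50 derived.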

A498 [7] = assay: Growth inhibition of human A498 cells assessed as cell growth at 10^-8 M incubated for 48 hrs by sulforhodamine B assay; conditions: A498, 48 h, read-out: Activity
In short: (§3)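 Five-dose assay: five concentrations from 10-fold or ½-log serial dilutions. Cells are plated at 5,000–40,000 per well according to doubling time, grown 24 h, then exposed 48 h at 37 °C, 5% CO₂. Fixed with cold 50% TCA (final addition) for 60 min at 4 °C and stained with 0.4% SRB in 1% acetic acid. Bound dye is solubilized in 10 mM Tris base and read at 515 nm. GI₅₀ is where [(Ti−Tz)/(C−Tz)]×100 = 50, with a time-zero plate as Tz.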

A549 [8] = assay: Growth inhibition of human A549/ATCC cells assessed as cell growth at 10 uM incubated for 48 hrs by sulforhodamine B assay; conditions: A549, 48 h, read-out: Activity; in short: as §1
A549 [9] = assay: Growth inhibition of human A549/ATCC cells incubated for 48 hrs by sulforhodamine B assay; conditions: A549, 48 h; in short: as §3
[10] = Growth inhibition of human HCT116 cells assessed as cell growth at 10^-4 M incubated for 48 hrs by sulforhodamine B assay; conditions: HCT-116, 48 h, read-out: Activity; in short: as §2
[11] = Growth inhibition of human HOP92 cells incubated for 48 hrs by sulforhodamine B assay; conditions: HOP-92, 48 h; in short: as §2
[12] = Growth inhibition of human HCC2998 cells assessed as cell growth at 10^-5 M incubated for 48 hrs by sulforhodamine B assay; conditions: HCC 2998, 48 h, read-out: Activity; in short: as §2
[13] = Growth inhibition of human OVCAR8 cells assessed as cell growth at 10^-6 M incubated for 48 hrs by sulforhodamine B assay; conditions: OVCAR-8, 48 h, read-out: Activity
[14] = Growth inhibition of human SF539 cells assessed as cell growth at 10 uM incubated for 48 hrs by sulforhodamine B assay; conditions: SF-539, 48 h, read-out: Activity
[15] = Growth inhibition of human COLO205 cells assessed as cell growth at 10 uM incubated for 48 hrs by sulforhodamine B assay; conditions: COLO 205, 48 h, read-out: Activity
In short: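 Primary screen at one dose (10 µM) across 60 human cancer cell lines. Readout was growth percent relative to untreated control and time-zero.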

[16] = Growth inhibition of human HOP92 cells assessed as cell growth at 10^-4 M incubated for 48 hrs by sulforhodamine B assay; conditions: HOP-92, 48 h, read-out: Activity
SK-MEL-5 = assay: Growth inhibition of human SK-MEL-5 cells assessed as cell growth at 10^-7 M incubated for 48 hrs by sulforhodamine B assay; conditions: SK-MEL-5, 48 h, read-out: Activity
[17] = Growth inhibition of human non-small cell lung cancer cells incubated for 48 hrs by sulforhodamine B assay; conditions: Cancer cell lines; for CC50: read-out: LC50 (the source's name)
MDA-MB-468 = assay: Growth inhibition of human MDA-MB-468 cells assessed as cell growth at 10^-4 M incubated for 48 hrs by sulforhodamine B assay; conditions: MDA-MB-468, 48 h, read-out: Activity
SR = assay: Growth inhibition of human SR cells assessed as cell growth at 10^-8 M incubated for 48 hrs by sulforhodamine B assay; conditions: read-out: Activity
[18] = Growth inhibition of human OVCAR3 cells assessed as cell growth at 10^-6 M incubated for 48 hrs by sulforhodamine B assay; conditions: OVCAR-3, 48 h, read-out: Activity
[19] = Growth inhibition of human HCT15 cells assessed as cell growth at 10^-8 M incubated for 48 hrs by sulforhodamine B assay; conditions: HCT-15, 48 h, read-out: Activity; in short: as §2
U-251 = assay: Growth inhibition of human U251 cells assessed as cell growth at 10^-6 M incubated for 48 hrs by sulforhodamine B assay; conditions: U-251, 48 h, read-out: Activity
EKVX = assay: Growth inhibition of human EKVX cells assessed as cell growth at 10^-8 M incubated for 48 hrs by sulforhodamine B assay; conditions: read-out: Activity; in short: as §2
T47D [20] = assay: Growth inhibition of human T47D cells assessed as cell growth at 10^-6 M incubated for 48 hrs by sulforhodamine B assay; conditions: read-out: Activity
[21] = read-out: LC50 (the source's name)
[22] = read-out: pLC50 (the source's name) (converted)

Structure (SMILES)	growth at 10 µM [1]	growth at 100 µM (NCI-H522)	growth at 100 µM [2]	growth at 100 µM [3]	growth at 0.1 µM (T47D [4])	growth at 10 µM (A498 [5])	growth at 0.1 µM [6]	growth at 0.01 µM (A498 [7])	growth at 10 µM (A549 [8])	GI50 (A549 [9]; read-out: GI50)	CC50 (A549 [9]; [21])	TGI (A549 [9]; read-out: TGI)	GI50 (A549 [9]; read-out: pGI50 (converted))	CC50 (A549 [9]; [22])	TGI (A549 [9]; read-out: pTGI (converted))	growth at 100 µM [10]	GI50 ([11]; read-out: GI50)	LC50 (concentration killing 50% of starting cells) ([11]; read-out: LC50)	TGI ([11]; read-out: TGI)	GI50 ([11]; read-out: pGI50 (converted))	other results
c1ccc(-c2nc(Nc3ccc(-c4nc5ccccc5[nH]4)cc3)nc(N3CCOCC3)n2)cc1	-72%	-74%	-56%	-90%	109%	-83.4%	92%	86%	-68.5%	1.95 µM	8.25 µM	4.01 µM	1.95 µM	8.32 µM	3.98 µM	-69%	1.38 µM	6.73 µM	3.05 µM	1.38 µM	LC50 (concentration killing 50% of starting cells) ([11]; read-out: pLC50 (converted)): 6.76 µM; TGI ([11]; read-out: pTGI (converted)): 3.02 µM; growth at 10 µM [12]: -62%; growth at 1 µM [13]: 89%; growth at 10 µM [14]: -76.8%; growth at 10 µM [15]: -68.8%; growth at 100 µM [16]: -85%; growth at 0.1 µM (SK-MEL-5): 104%; GI50 [17]: 1.74 µM; TGI [17]: 3.67 µM; CC50 [17]: 14.2 µM; growth at 100 µM (MDA-MB-468): -58%; growth at 0.01 µM (SR): 100%; growth at 1 µM [18]: 81%; growth at 0.01 µM [19]: 96%; growth at 1 µM (U-251): 28%; growth at 0.01 µM (EKVX): 92%; growth at 1 µM (T47D [20]): 78%
Fc1ccc(-c2nc(Nc3ccc(-c4nc5ccccc5[nH]4)cc3)nc(N3CCOCC3)n2)cc1	-20%	-31%	-20%	-84%	93%	-32.1%	98%	100%	11.2%	3.24 µM	> 100 µM	> 100 µM	3.24 µM	> 100 µM	> 100 µM	-78%	1.8 µM	7.76 µM	3.74 µM	1.82 µM	LC50 (concentration killing 50% of starting cells) ([11]; read-out: pLC50 (converted)): 7.76 µM; TGI ([11]; read-out: pTGI (converted)): 3.72 µM; growth at 10 µM [12]: 4%; growth at 1 µM [13]: 101%; growth at 10 µM [14]: 0.31%; growth at 10 µM [15]: -43.7%; growth at 100 µM [16]: -58%; growth at 0.1 µM (SK-MEL-5): 101%; GI50 [17]: 2.68 µM; TGI [17]: 6.65 µM; CC50 [17]: 7.76 µM; growth at 100 µM (MDA-MB-468): -19%; growth at 0.01 µM (SR): 108%; growth at 1 µM [18]: 89%; growth at 0.01 µM [19]: 97%; growth at 1 µM (U-251): 70%; growth at 0.01 µM (EKVX): 93%; growth at 1 µM (T47D [20]): 88%
